According to paper PMC7931646 (The Journal of Experimental Medicine, 2021):
pIC50: −log10 of the molar value. Converted amounts (≈) assume the structure as drawn. Where two headings read alike, the source gives them in different places.

Assays:
[1] = test system: CSF Aβ42 and Aβ40; settings: human, 200 mg, ref Soares et al., 2016, cited from earlier work
[2] = test system: P-glycoprotein (MDR1); assay: MDR1-MDCK permeability; assay type: in vitro ADME; settings: dog
How it was run: (§1)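 Transport across MDR1-MDCK cell monolayers. Apparent permeability was measured in the apical-to-basolateral direction (× 10−6 cm/s). Efflux ratio was calculated as Papp B-A / Papp A-B.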

[3] = MDR1-MDCK permeability; assay type: in vitro ADME; settings: dog
How it was run: as §1

[4] = Plasma protein binding, equilibrium dialysis; assay type: in vitro ADME; settings: rat
How it was run: (§2)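 Equilibrium dialysis of test compound in human, rat or mouse plasma against buffer across a semipermeable membrane. Compound concentrations in both compartments were measured by LC/MS, and percent bound was derived from them.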

[5] = test system: S. typhimurium strains TA1535, TA1537, TA98, TA100 and E. coli strain WP2 (uvrA); assay: GLP Salmonella–Escherichia coli/microsome plate incorporation; assay type: cell-based, Salmonella typhimurium; settings: S. typhimurium TA98 and TA100, only with Aroclor-induced rat liver S9; data not shown
How it was run: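 GLP plate-incorporation mutagenicity test using S. typhimurium TA1535, TA1537, TA98 and TA100 and E. coli WP2 (uvrA). Each strain was run with and without a metabolic activation mix of Aroclor 1254–induced rat liver microsomes (S9). Read-out is revertant bacterial growth.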

[6] = Liver microsomal stability, human; assay type: in vitro ADME; settings: liver microsomes
How it was run: (§3)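 Test compound at 1 µM was incubated for 30 min with liver microsomes at 1 mg/ml (human, rat or mouse). Result is percent of parent compound remaining.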

[7] = GLP 28-d IND-enabling safety/toxicology study of compound 1 in NHPs; assay type: in vivo, NHP; settings: data not shown
[8] = Liver microsomal stability, rat; assay type: in vitro ADME; settings: liver microsomes
How it was run: as §3

[9] = Liver microsomal stability, mouse; assay type: in vitro ADME; settings: liver microsomes
How it was run: as §3

[10] = target: CYP450 3A4 (Homo sapiens, UniProt P08684); assay: CYP450 inhibition, recombinant isoform; assay type: in vitro ADME
How it was run: (§4)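 Recombinant human CYP450 isoforms were incubated with isoform-specific probe substrates; for CYP3A4 these were midazolam and testosterone. Inhibition was quantified by LC-MS/MS analysis of probe-substrate turnover.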

[11] = Plasma protein binding, equilibrium dialysis; assay type: in vitro ADME; settings: mouse
How it was run: as §2

[12] = Plasma protein binding, equilibrium dialysis; assay type: in vitro ADME; settings: human
How it was run: as §2

[13] = target: CYP450 2D6 (Homo sapiens, UniProt P10635); assay: CYP450 inhibition, recombinant isoform; assay type: in vitro ADME
How it was run: as §4

[14] = target: CYP450 2C9 (Homo sapiens, UniProt P11712); assay: CYP450 inhibition, recombinant isoform; assay type: in vitro ADME
[15] = GLP 28-d IND-enabling safety/toxicology study of compound 1 in rats; assay type: in vivo, rat; settings: data not shown
[16] = target: CYP450 2C19 (Homo sapiens, UniProt P33261); assay: CYP450 inhibition, recombinant isoform; assay type: in vitro ADME
How it was run: as §4

[17] = Kinetic aqueous solubility, PBS pH 7.4; assay type: physicochemical; settings: PBS buffer, pH 7.4, aqueous buffer, kinetic from dmso stock
How it was run: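 Kinetic solubility in PBS at pH 7.4, read by UV/Vis absorbance and reported in micromolar.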

[18] = target: T1, CYP450 1A2 (Homo sapiens, UniProt P05177); assay: CYP450 inhibition, recombinant isoform; assay type: in vitro ADME
T1 sequence (P05177 1-516): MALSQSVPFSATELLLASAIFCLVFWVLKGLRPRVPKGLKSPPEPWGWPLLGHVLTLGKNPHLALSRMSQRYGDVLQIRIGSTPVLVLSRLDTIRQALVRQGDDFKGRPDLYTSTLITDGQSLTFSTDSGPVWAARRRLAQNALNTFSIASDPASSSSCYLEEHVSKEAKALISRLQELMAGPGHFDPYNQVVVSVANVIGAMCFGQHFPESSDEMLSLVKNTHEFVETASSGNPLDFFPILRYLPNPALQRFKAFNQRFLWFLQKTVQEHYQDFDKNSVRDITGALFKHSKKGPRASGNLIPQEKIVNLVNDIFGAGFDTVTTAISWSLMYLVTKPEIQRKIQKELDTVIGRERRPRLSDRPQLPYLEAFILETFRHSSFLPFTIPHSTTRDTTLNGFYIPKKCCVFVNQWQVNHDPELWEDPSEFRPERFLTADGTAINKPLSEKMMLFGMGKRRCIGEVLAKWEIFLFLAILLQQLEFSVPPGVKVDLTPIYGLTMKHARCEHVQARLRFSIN
How it was run: as §4

[19] = test system: S. typhimurium bacterial strains TA98, TA100, TA1535, TA1537; assay: Non-GLP screening; assay type: cell-based, Salmonella typhimurium; settings: 5–100 µM, with and without Aroclor-induced rat liver S9
How it was run: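 Non-GLP mini-Ames screen using S. typhimurium TA98, TA100, TA1535 and TA1537, with and without Aroclor-induced rat liver S9. Test article was applied at 5–100 µM. Read-out was bacterial growth from reversion of the histidine mutation.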

[20] = Kinetic solubility in simulated intestinal fluids; assay type: physicochemical; settings: for FaSSIF dissolved compound concentration: FaSSIF pH 6.5, UV/Vis absorbance; for FeSSIF dissolved compound concentration: FeSSIF pH 5.8, UV/Vis absorbance
How it was run: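 Dissolved test compound concentration in FaSSIF or FeSSIF simulated intestinal fluids, determined by UV/Vis absorbance.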

[21] = target: hERG channel (Homo sapiens, UniProt Q12809); assay: Patch-Xpress patch-clamp hERG assay in HEK-293 cells; assay type: cell-based
[22] = test system: plasma Aβ42; settings: human, 250 mg, SAD study; ref Yu et al., 2014; cited from earlier work
[23] = test system: CSF Aβ42; settings: human, ref Ahn et al., 2020, cited from earlier work; for CSF Aβ42 levels lowered: MAD study
[24] = ref Green et al., 2009; cited from earlier work
[25] = test system: γ-secretase; settings: ref Green et al., 2009; cited from earlier work
[26] = CYP450 IC50 3A4 (m), probe substrate midazolam

Sequence of hERG channel (Q12809 whole entry): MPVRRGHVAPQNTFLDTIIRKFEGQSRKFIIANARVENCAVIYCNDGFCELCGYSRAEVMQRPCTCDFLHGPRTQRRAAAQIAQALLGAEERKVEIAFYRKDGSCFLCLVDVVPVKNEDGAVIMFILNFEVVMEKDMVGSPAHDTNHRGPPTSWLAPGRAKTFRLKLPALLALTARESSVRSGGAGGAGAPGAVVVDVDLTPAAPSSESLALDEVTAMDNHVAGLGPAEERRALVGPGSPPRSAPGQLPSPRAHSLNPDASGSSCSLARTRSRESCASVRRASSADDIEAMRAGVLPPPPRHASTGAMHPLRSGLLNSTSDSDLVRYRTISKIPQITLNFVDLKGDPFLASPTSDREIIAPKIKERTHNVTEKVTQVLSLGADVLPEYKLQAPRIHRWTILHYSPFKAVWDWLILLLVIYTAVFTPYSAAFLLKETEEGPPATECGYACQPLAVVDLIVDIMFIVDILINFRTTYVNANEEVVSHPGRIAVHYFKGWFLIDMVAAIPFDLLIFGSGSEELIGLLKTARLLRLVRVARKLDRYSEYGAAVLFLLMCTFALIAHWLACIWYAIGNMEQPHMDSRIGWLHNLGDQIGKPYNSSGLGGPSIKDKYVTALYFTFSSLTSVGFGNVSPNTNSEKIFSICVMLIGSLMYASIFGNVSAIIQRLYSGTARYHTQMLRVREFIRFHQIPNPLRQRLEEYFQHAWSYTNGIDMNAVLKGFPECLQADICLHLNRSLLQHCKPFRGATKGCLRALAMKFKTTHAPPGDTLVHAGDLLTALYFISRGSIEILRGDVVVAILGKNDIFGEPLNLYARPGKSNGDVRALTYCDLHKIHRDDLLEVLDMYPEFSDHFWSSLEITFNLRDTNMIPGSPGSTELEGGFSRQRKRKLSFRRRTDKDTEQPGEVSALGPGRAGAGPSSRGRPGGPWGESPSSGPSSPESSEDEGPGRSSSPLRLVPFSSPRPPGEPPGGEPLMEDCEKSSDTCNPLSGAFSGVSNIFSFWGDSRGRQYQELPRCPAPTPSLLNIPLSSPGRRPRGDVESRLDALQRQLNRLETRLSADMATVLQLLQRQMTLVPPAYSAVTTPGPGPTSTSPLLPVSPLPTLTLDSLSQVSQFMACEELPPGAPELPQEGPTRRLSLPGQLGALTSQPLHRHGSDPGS
Sequence of CYP450 2C9 (P11712 whole entry, canonical isoform): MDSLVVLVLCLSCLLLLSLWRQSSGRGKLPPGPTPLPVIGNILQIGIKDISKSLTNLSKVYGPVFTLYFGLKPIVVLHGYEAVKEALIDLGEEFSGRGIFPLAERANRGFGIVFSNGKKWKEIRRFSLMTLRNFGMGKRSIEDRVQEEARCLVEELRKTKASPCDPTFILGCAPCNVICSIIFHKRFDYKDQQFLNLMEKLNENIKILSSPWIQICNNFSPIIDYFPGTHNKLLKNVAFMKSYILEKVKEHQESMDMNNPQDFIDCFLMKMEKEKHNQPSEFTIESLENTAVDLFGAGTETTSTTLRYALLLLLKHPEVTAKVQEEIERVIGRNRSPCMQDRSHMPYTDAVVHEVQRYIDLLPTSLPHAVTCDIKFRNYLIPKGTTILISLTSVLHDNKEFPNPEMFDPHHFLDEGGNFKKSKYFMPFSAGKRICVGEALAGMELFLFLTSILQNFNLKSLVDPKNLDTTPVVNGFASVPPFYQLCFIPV
Sequence of CYP450 3A4 (P08684 whole entry, canonical isoform): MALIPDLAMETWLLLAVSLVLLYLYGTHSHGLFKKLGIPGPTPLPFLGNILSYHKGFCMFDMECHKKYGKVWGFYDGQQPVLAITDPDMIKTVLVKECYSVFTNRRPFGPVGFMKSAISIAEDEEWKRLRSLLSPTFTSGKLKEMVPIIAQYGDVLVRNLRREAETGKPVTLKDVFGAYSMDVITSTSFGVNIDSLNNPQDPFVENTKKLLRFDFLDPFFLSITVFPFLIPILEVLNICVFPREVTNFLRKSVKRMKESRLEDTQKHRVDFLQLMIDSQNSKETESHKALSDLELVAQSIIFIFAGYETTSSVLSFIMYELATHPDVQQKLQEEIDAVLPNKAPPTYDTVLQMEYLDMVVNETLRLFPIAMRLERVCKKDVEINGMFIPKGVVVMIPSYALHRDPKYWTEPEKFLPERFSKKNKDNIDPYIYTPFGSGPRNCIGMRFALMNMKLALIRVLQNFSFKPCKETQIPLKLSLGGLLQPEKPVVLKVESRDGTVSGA
Sequence of CYP450 2D6 (P10635 whole entry, canonical isoform): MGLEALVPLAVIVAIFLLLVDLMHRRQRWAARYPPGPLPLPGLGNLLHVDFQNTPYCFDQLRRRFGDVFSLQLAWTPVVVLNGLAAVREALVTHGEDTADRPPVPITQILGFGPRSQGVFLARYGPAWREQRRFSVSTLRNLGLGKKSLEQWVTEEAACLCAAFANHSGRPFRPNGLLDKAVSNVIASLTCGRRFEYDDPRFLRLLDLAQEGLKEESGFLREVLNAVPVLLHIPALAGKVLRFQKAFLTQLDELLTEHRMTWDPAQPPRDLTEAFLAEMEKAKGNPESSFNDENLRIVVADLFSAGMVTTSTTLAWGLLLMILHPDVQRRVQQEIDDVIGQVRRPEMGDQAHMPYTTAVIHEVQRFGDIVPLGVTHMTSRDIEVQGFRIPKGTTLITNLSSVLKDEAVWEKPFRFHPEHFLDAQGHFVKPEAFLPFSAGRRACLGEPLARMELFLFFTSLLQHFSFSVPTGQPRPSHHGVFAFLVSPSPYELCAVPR
Sequence of CYP450 2C19 (P33261 whole entry, canonical isoform): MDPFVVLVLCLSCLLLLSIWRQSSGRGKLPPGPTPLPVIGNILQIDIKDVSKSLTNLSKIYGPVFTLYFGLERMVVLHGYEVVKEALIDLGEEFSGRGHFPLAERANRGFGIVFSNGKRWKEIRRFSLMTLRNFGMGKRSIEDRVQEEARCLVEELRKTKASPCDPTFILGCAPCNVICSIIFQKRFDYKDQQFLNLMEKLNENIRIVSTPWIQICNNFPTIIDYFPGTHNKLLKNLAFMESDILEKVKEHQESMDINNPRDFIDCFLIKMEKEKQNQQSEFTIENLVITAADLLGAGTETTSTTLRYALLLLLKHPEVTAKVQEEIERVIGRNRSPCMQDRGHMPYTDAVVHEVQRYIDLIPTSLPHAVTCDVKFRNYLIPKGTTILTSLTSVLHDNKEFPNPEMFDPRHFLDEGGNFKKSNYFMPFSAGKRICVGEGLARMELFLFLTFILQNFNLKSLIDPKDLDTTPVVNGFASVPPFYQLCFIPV

Structure (SMILES) | efflux ratio [2] | Papp A→B [3] [×10⁻⁶ cm/s] | fraction unbound [4] | remaining at 0.5 h, 1 µM [6] [%] | remaining at 0.5 h, 1 µM [8] [%] | remaining at 0.5 h, 1 µM [9] [%] | pIC50 [10] | pIC50 [10, 26] | fraction unbound [11] | fraction unbound [12] | pIC50 [13] | pIC50 [14] | pIC50 [16] | solubility kinetic [17] [µM] | pIC50 [18] | Ames [19] | FaSSIF dissolved compound concentration [20] | FeSSIF dissolved compound concentration [20] | pIC50 [21] | other results
CNc1nc(Nc2ccc(-n3cnc(C)n3)c(OC)c2)nc2c1CC[C@H]2c1ccc(F)cc1 [BMS-932481] | – | – | – | – | – | – | – | – | – | – | – | – | – | – | – | – | – | – | – | maximal lowering of CSF Aβ40 levels ([1]; 2-wk MAD study): 74%; maximal lowering of CSF Aβ42 levels ([1]; 2-wk MAD study): 77%; stage 3 elevations in alanine amino transferase [1]: two of six subjects
COc1nc(-c2cc(C)c(N[C@@H](C)c3ccc(F)cc3)nn2)ccc1-n1cnc(C)c1 [Compound 1, (S)-N-(1-(4-fluorophenyl)ethyl)-6-(6-methoxy-5-(4-methyl-1H-imidazol-1-yl)pyridin-2-yl)-4-methylpyridazin-3-amine] | 0.9 | 37.2 | 0.001 | 78 | 84 | 76 | 5.05 | 4.85 | 0.002 | 0.004 | 5.33 | 5.89 | 5.16 | 6.6 (≈ 2.76 µg/mL) | 4.43 | Positive | >100/ >100 | >100/ >100 | 5.21 | Ames assay results [5]: highly variable; finding in GLP 28-d IND-enabling study in NHPs [7]: evidence of corrected QT interval prolongation; finding in GLP 28-d IND-enabling study in rat [15]: potentially mutagenic metabolite(s)
COc1nc(-c2cc(C)c(N[C@@H](C)c3c(F)cc(F)cc3F)nn2)ccc1-n1cnc(C)c1 [Compound 3, (S)-6-(6-methoxy-5-(4-methyl-1H-imidazol-1-yl)pyridin-2-yl)-4-methyl-N-(1-(2,4,6-trifluorophenyl)ethyl)pyridazin-3-amine] | 1.1 | 30.2 | 0.003 | 100 | 100 | 100 | 4.77 | 4.72 | 0.003 | 0.003 | 4.70 | 5.89 | 4.89 | < 1.3 | 5.44 | Negative | 79 | 82 | 5.51 | CYP450 2C9 IC50 relative to Aβ42 IC50 [14]: over 200 fold; safety margin between Aβ42 IC50 and hERG IC20 [21]: > 100 fold; IC20 ([21]; human, HEK-293 cells expressing hERG): 1 µM
COc1nc(/C=C/c2nc3n(n2)CCC[C@H]3c2ccccc2C(F)(F)F)ccc1-n1cnc(C)c1 [E2212] | – | – | – | – | – | – | – | – | – | – | – | – | – | – | – | – | – | – | – | maximal lowering of plasma Aβ42 levels (AUC0–24 h) [22]: 44.1%
Cc1cn(-c2ccc3n(c2=O)CCN([C@@H](C)[C@@H]2CC[C@H](c4cc(F)c(Cl)cc4C(F)(F)F)O2)C3=O)cn1 [PF-06648671] | – | – | – | – | – | – | – | – | – | – | – | – | – | – | – | – | – | – | – | CSF Aβ42 levels lowered ([23]; 100 mg): 44%; CSF Aβ42 levels lowered ([23]; 200 mg): 59%; CSF Aβ42 levels lowered ([23]; 360 mg): 65%; safety profile ([23]; up to 360 mg qd for 14 d): good safety profile
C[C@@H](C(=O)O)c1ccc(-c2ccccc2)c(F)c1 [R-flurbiprofen] | – | – | – | – | – | – | – | – | – | – | – | – | – | – | – | – | – | – | – | efficacy in phase 3 human trials [24]: did not show efficacy; in vitro GSM activity [25]: weak
